The nature of data set [1]: folding enthalpy; higher = less favourable; fluorescence melt of hairpins on a sequencing array, two-state fit. As to conditions: sodium 0.088 M. The essentials:
(§1)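 On a sequenced MiSeq flow cell, library hairpins with annealed Cy3 and quencher oligos were imaged for Cy3 fluorescence in 2.5 °C steps up to 60 °C, in 50 mM Na-HEPES pH 8.0, 25 mM NaCl. Normalisation used pre-quench Cy3 and control constructs. Bootstrapped two-state fits gave melting temperature and folding enthalpy, combined by inverse variance across four replicates and with fitted temperatures raised by 9.35 °C to match UV melts.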

Data set [2] can be described thus: melting temperature; fluorescence melt of hairpins on a sequencing array, two-state fit, raised by 9.35 °C to match UV melts. The conditions noted are these: sodium 0.088 M. The essentials:
as §1

Take GTCATGGCGAAAGCCGAC (((..(((....)))))): the folding enthalpy in data set [1] is -13.4 kcal/mol. In data set [2], the Tm worked out at 42.6 °C.
As to GTCATTGGAAACAATGGC (.(((((....))))).), the folding enthalpy in data set [1] was -28.6 kcal/mol. Further, the Tm in data set [2] stood at 47.6 °C.
The like results for GTCCAACGAAAGTTGAC (((.(((....)))))) were, in that order, -14.7 kcal/mol and 45 °C.
Take GTCCAACGAAAGTTTGAC (((.(((....))).))): the folding enthalpy in data set [1] was -27.7 kcal/mol. For the same sequence, in data set [2], the Tm is 42 °C.
For the sequence GTCCAAGGAAACCTGGAC (((((.(....).))))), the folding enthalpy in data set [1] was -27.7 kcal/mol. Further, the Tm in data set [2] was determined as 46.8 °C.
The like results for GTCCACCGAAAGGTCGAC (((.(((....))).))) were, in that order, -27.2 kcal/mol and 44 °C.
Turning to GTCCACGGAAACACGGAC ((((..(....)..)))), the folding enthalpy in data set [1] was -18.4 kcal/mol. Besides, the Tm in data set [2] was determined as 37.2 °C.
The like results for GTCCAGGGAAACCTGGGC (.(((((....))))).) were, in that order, -33.1 kcal/mol and 56.5 °C.
The matching figures for GTCCCAACGAAAGTTGAC (((..(((....)))))): -9.31 kcal/mol and 25 °C.
In the case of GTCCCAGGAAACCAGGAC ((((..(....)..)))), the folding enthalpy in data set [1] was -21.2 kcal/mol. For the same sequence, the Tm in data set [2] is 35.6 °C.
Take GTCCCCCGAAAGGGAGAC (((.(((....))).))): in data set [1], the folding enthalpy is -30.1 kcal/mol. The Tm in data set [2] came out at 56.6 °C.
Consider GTCCCCCGAAAGGGCGAC (((.(((....))).))), for which the folding enthalpy in data set [1] was -21.6 kcal/mol. Moreover, the Tm in data set [2] was 49.1 °C.
For the sequence GTCCCCCGAAAGGGGAC (((.(((....)))))), in data set [1], the folding enthalpy was -19.9 kcal/mol. Moreover, the Tm in data set [2] turned out to be 67.2 °C.
As to GTCCCCGAAAGGGAGAC ((((((....))).))), the folding enthalpy in data set [1] is -30 kcal/mol. Moreover, the Tm in data set [2] is 53.7 °C.
GTCCCCGAAAGGGATGAC ((((((....)))..))): the folding enthalpy in data set [1] was -14.6 kcal/mol. Moreover, in data set [2], the Tm was determined as 44.8 °C.
With GTCCCCGAAAGGGGGGAC ((((((....)))..))), the folding enthalpy in data set [1] was -11.7 kcal/mol. For the same sequence, the Tm in data set [2] worked out at 60.5 °C.
As to GTCCCCGGAAACAGGGAC (((((.(....).))))), the folding enthalpy in data set [1] was -39.9 kcal/mol. Further, the Tm in data set [2] came out at 48.6 °C.
Take GTCCCCGGAAACGGGAAC ((.((((....)))).)): the folding enthalpy in data set [1] was -15.1 kcal/mol. In addition, the Tm in data set [2] came to 46.4 °C.
Consider GTCCCCGGAAACGGGGGC (.(((((....))))).), for which the folding enthalpy in data set [1] is -19.5 kcal/mol. For the same sequence, the Tm in data set [2] stood at 68 °C.
The matching figures for GTCCCGCGAAAGCGAGAC (((.(((....))).))): -32.5 kcal/mol and 55.7 °C.
GTCCCGCGAAAGCGTGAC (((.(((....))).))): in data set [1], the folding enthalpy is -23.9 kcal/mol. In data set [2], the Tm amounted to 52.9 °C.
Take GTCCCGGGAAACCGGGGC (.(((((....))))).): in data set [1], the folding enthalpy was -19 kcal/mol. Moreover, the Tm in data set [2] stood at 64.3 °C.
With GTCCCTGAAAAGGGAC ((((((....)))))), in data set [1], the folding enthalpy was -34.6 kcal/mol. The Tm in data set [2] is 67.7 °C.
Take GTCCCTGGAAACAGGAAC ((.((((....)))).)): the folding enthalpy in data set [1] is -21.6 kcal/mol. Moreover, the Tm in data set [2] is 36.1 °C.
With GTCCCTGGAAACAGGGGC (.(((((....))))).), the folding enthalpy in data set [1] is -27.5 kcal/mol. In data set [2], the Tm was determined as 57.4 °C.
Take GTCCGAGGAAACCCGGAC (((((.(....).))))): the folding enthalpy in data set [1] was -40.5 kcal/mol. In addition, in data set [2], the Tm was 53.2 °C.
As for GTCCGCCGAAAGGCTGAC (((.(((....))).))), the folding enthalpy in data set [1] is -21.9 kcal/mol. Besides, the Tm in data set [2] is 57.3 °C.
GTCCGCGAAAGCGCCGAC ((((((....)))..))): the folding enthalpy in data set [1] is -11.1 kcal/mol. Also, the Tm in data set [2] is 36.9 °C.
In the case of GTCCGCGAAAGCGTTGAC ((((((....)))..))), in data set [1], the folding enthalpy is -14.4 kcal/mol. Also, the Tm in data set [2] is 36.8 °C.
Take GTCCGCGGAAACACGGAC (((((.(....).))))): the folding enthalpy in data set [1] was -42 kcal/mol. In addition, in data set [2], the Tm is 54.2 °C.
Regarding GTCCGCGGAAACGCAGAC (((.(((....))).))), the folding enthalpy in data set [1] is -21.5 kcal/mol. For the same sequence, the Tm in data set [2] was determined as 49.9 °C.
For the sequence GTCCGGCCGAAAGGCGAC (((..(((....)))))), the folding enthalpy in data set [1] was -12.8 kcal/mol. For the same sequence, in data set [2], the Tm stood at 41.7 °C.
For GTCCGGCGAAAGCCAGAC (((.(((....))).))), the folding enthalpy in data set [1] is -27.5 kcal/mol. In addition, in data set [2], the Tm was 50.7 °C.
The like results for GTCCGGGCGAAAGCCGAC (((..(((....)))))) were, in that order, -11.1 kcal/mol and 44.3 °C.
Turning to GTCCGGGGAAACCCAGAC (((.(((....))).))), the folding enthalpy in data set [1] is -29.6 kcal/mol. The Tm in data set [2] stood at 42.8 °C.
Regarding GTCCGGTCGAAAGACGAC (((..(((....)))))), in data set [1], the folding enthalpy was -12.6 kcal/mol. Moreover, the Tm in data set [2] was determined as 38.5 °C.
Regarding GTCCGTGGAAACACGAAC ((.((((....)))).)), in data set [1], the folding enthalpy is -21 kcal/mol. In data set [2], the Tm is 39.7 °C.
The matching figures for GTCCTACGAAAGTACGAC (((.(((....))).))): -24.9 kcal/mol and 35.2 °C.
As to GTCCTAGGAAACTGGGAC ((((.((....)).)))), the folding enthalpy in data set [1] was -37.8 kcal/mol. Further, the Tm in data set [2] turned out to be 49.4 °C.
GTCCTATCGAAAGATGAC (((..(((....)))))): the folding enthalpy in data set [1] was -8.25 kcal/mol. Besides, the Tm in data set [2] amounted to 23.4 °C.
GTCCTCGAAAGAGAAGAC ((((((....)))..))): the folding enthalpy in data set [1] was -19.8 kcal/mol. Moreover, the Tm in data set [2] amounted to 32.2 °C.
Regarding GTCCTCGAAAGAGCTGAC ((((((....)))..))), in data set [1], the folding enthalpy was -12.4 kcal/mol. Further, the Tm in data set [2] stood at 29.5 °C.
As to GTCCTCGAAAGAGGAGAC ((((((....)))..))), in data set [1], the folding enthalpy is -10.2 kcal/mol. Moreover, the Tm in data set [2] is 47.8 °C.
For GTCCTCGAAAGAGTGAC ((((((....))).))), the folding enthalpy in data set [1] is -25.7 kcal/mol. The Tm in data set [2] is 46.3 °C.
The matching figures for GTCCTCGAAAGAGTTGAC ((((((....)))..))): -10.7 kcal/mol and 31.2 °C.
Regarding GTCCTGCGAAAGCAAGAC (((.(((....))).))), the folding enthalpy in data set [1] is -23.3 kcal/mol. Moreover, in data set [2], the Tm came to 48.1 °C.
With GTCGAACGAAAGTTAGAC (((.(((....))).))), the folding enthalpy in data set [1] was -33.1 kcal/mol. Further, in data set [2], the Tm was 52.6 °C.
Take GTCGAACGAAAGTTGGAC (((.(((....))).))): the folding enthalpy in data set [1] is -46.4 kcal/mol. In addition, in data set [2], the Tm is 50.6 °C.
GTCGAAGGAAACTTCAAC ((.((((....)))).)): the folding enthalpy in data set [1] was -12.4 kcal/mol. Moreover, the Tm in data set [2] stood at 26.9 °C.
As to GTCGAAGGAAACTTTGAC (((.(((....))).))), the folding enthalpy in data set [1] was -31.1 kcal/mol. For the same sequence, the Tm in data set [2] is 44.5 °C.
The matching figures for GTCGACGAAAGTCGAGAC ((((((....)))..))): -9.56 kcal/mol and 51.9 °C.
For the sequence GTCGACGAAAGTCGCGAC ((((((....)))..))), the folding enthalpy in data set [1] is -12.6 kcal/mol. In addition, in data set [2], the Tm was found to be 57.4 °C.
The matching figures for GTCGAGCGAAAGCTGGAC (((.(((....))).))): -28.9 kcal/mol and 56.1 °C.
Take GTCGAGCGAAAGCTTGAC (((.(((....))).))): the folding enthalpy in data set [1] is -35.4 kcal/mol. The Tm in data set [2] came out at 63.9 °C.

These data come from the array DNA melting data of Ke et al. (doi:10.1101/2024.01.08.574731).
